# Screening results as filed in PubChem.
# An excerpt weighted towards active compounds, which were near 1.8% of everything screened.
# Cneo AK release – Cryptococcus neoformans cell lysis inducers, primary screen, AK release luminescence, single concentration. lysis activity, % at 15 µM. 0.2% of 360,000 active. C. neoformans lysis, adenylate kinase release luminescence, 4 h; normalised: neutral wells 0, clomiphene wells 100;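 active = mean lysis activity across replicates of at least 80%, whatever share of replicates individually reach that level; inactive = mean lysis activity below 80%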
#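 Signal: Adenylate kinase release luminescence | Assay system: Log-phase Cryptococcus neoformans yeast cells | Input: Cells at 5 × 10^6 per mL | Buffer or medium: Fresh YPD growth medium | Compound: Single dose | Schedule: Static 4 h at 37 °C with compound, 1 h detection | Controls: Clomiphene | Read-out: Luminescence rise reflecting yeast cell lysis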
# Statin myotox sup – suppressors of statin myotoxicity in C2C12 myotubes, primary screen, cell-based, single point, plate reader; C2C12 myotubes + simvastatin, ATP luminescence, 48 h; scaled: DMSO 0, geranylgeraniol control 100; 0.78% of 330,000 active; rescue of ATP level, % at 7.49 µM;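 active = mean ATP rescue above about 67%, or every replicate alone reaching that limit, limit read from the data, passing the limit was not always enough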;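 also: myotubes were challenged with 10 µM simvastatin during compound exposure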
# Efflux pump mplx – inhibitors of Candida efflux pumps in yeast, primary screen, S. cerevisiae, Nile Red, multiplex | inhibition, % at 10 µM | AID 485275, 2010 | 0.44% of 330,000 active | S. cerevisiae Candida pump triplex;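 active = plate passing quality check with inhibition over a set limit, or well fluorescence over plate mean plus 4 SD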;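 also: Nile Red retained in pooled yeast measured as flow cytometry median fluorescence; higher means more Nile Red kept so more efflux inhibition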
# SUMO Mot1 rescue – yeast Mot1-301 growth rescue at high temperature, primary screen, SUMOylation pathway inhibitor project, S. cerevisiae, ATP luminescence, 38.5C; S. cerevisiae Mot1-301 growth rescue; percent above DMSO median, 100 means doubled; growth rescue, % at 18.8 µM; 1% of 320,000 active; AID 2716, 2010;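 active = every valid replicate shows activation above 250% relative to neutral control wells; inactive = the rest, any valid replicate at or below 250%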
# Hits are given with their value; . = inactive; / = no result given.
SMILES,Cneo AK release,Statin myotox sup,Efflux pump mplx,SUMO Mot1 rescue
O=C(Nc1ccccc1)c1ccc(NC2CCCCC2)c(S(=O)(=O)N2CCOCC2)c1,.,.,.,.
COc1ccc(CN=C2NC(=O)CC(C(=O)Nc3ccc(Cl)cc3)S2)cc1 (stereo not given),/,/,.,.
Cc1cc(NC(=O)CCC(=O)N(CC(=O)NC2CCCC2)c2ccc(C(C)C)cc2)no1,.,.,.,.
Cc1ccc(C)c(NC(=O)C2CC3c4ccccc4C2c2ccccc23)c1 (stereo not given),.,130,.,.
Cc1ccnc(NC(=O)Cc2ccc([N+](=O)[O-])cc2)c1,/,.,.,364
COc1ccccc1C#Cc1ccc2c(c1)O[C@@H](CN(C)C(C)=O)[C@@H](C)CN([C@H](C)CO)S2(=O)=O,99,.,/,/
O=C(NNc1ncnc2c1cnn2-c1cccc(Cl)c1)c1ccco1,.,.,.,.
O=C(CSC1CC(=O)N(CCc2ccccc2)C1=O)Nc1cccc(Cl)c1 (stereo not given),.,/,.,314
COc1cc(/C=C/C(=O)OCC(=O)N2CCCc3ccccc32)ccc1O,.,.,.,.
COc1ccccc1NC(=O)N1CCN(c2cccc(C(F)(F)F)c2)CC1,.,123,.,.
CCSc1nc2c(c(=O)[nH]1)C(c1cccnc1)C(C(=O)OC)=C(C)N2 (stereo not given),.,.,.,.
CC(=O)Nc1cc(C(=O)N(C)Cc2ccco2)ccc1Sc1ccc(Cl)cc1,/,/,.,.
C[C@H]1CN([C@@H](C)CO)C(=O)Cc2cc(NC(=O)CCCCCC(=O)Nc3ccccc3N)ccc2O[C@@H]1CN(C)Cc1ccc(Oc2ccccc2)cc1,.,102,/,/
COc1cc(NC(=S)Nc2cccnc2)cc(OC)c1OC,.,.,.,.
O=C(CCc1ccc(S(=O)(=O)NCc2ccccc2)cc1)NCc1ccc2c(c1)OCO2,.,.,.,.
C=C(Cl)COc1cc(C)cc2oc(=O)cc(CC)c12,.,/,.,329
Cc1cc(C(F)F)n2ncc(C(=O)NCCc3ccccc3Cl)c2n1,.,/,.,.
COc1ccccc1CNC(=O)c1c(-c2ccccc2Cl)noc1C,.,.,.,.
CCOC(=O)c1c(-c2ccc(F)cc2)csc1NC(=O)c1c(-c2ccccc2)noc1C,.,/,.,719
O=C(CSc1c(Cl)cccc1Cl)NC1CCCc2ccccc21 (stereo not given),.,/,.,349
CCOC(=O)Nc1cc(NC(=O)OCC)c(C)nc1C,/,/,.,.
CCOCCCNC(=O)C(c1ccc(C)cc1)N(Cc1cccs1)C(=O)c1ccccn1 (stereo not given),/,/,.,.
COc1cc2c(cc1OC)C(C)N(C(C)=O)CC2 (stereo not given),.,.,.,.
Fc1ccc(C[n+]2csc3ccccc32)cc1,.,74,.,.
C=CCn1c(=N)c(C#N)cc2c(=O)n3ccccc3nc21,/,94,.,.
SMILES,Cneo AK release,Statin myotox sup,Efflux pump mplx,SUMO Mot1 rescue
CCOc1cccc(CNc2ccc(O)cc2)c1OCc1ccccc1Cl,.,108.0,.,.
CCCN1CCN(CCCNC(=O)C2CCCN(c3nc4ccc(OCC)cc4s3)C2)CC1 (stereo not given),.,.,.,.
COc1cccc(OC)c1C(=O)NC(=S)Nc1ccc2c(c1)C(=O)N(C)C2=O,/,/,.,.
NC(=O)Cn1c2[n+](c3ccccc31)CC(O)CS2 (stereo not given),/,/,.,.
CCCCCn1c(=O)c(C(=O)c2ccccc2)nc2ccccc21,.,121,.,.
CN(C)CCCN1C(=O)[C@@]2(Cc3ccccc31)c1ccccc1C(=O)N(Cc1ccccc1Cl)[C@H]2c1ccc(CO)cc1,.,/,/,/
FC(F)(F)c1nc2ccccc2n2c(-c3c(Cl)cccc3Cl)nnc12,.,.,.,.
C[C@@H]1CCCCO[C@@H](CN(C)Cc2ccncc2)[C@@H](C)CN([C@@H](C)CO)C(=O)c2cc(NC(=O)CCCN(C)C)ccc2O1,.,.,/,/
CCOCCCNC(=O)c1c(-c2ccccc2)noc1C,.,.,.,338
CO[C@H]1CN(C)C(=O)c2cc(NS(=O)(=O)c3ccccc3Cl)ccc2OC[C@H](C)NC[C@@H]1C,.,.,/,/
Cc1ccc(NC(=O)C2CC(=O)N/C(=N/NC(=O)c3ccc(C)cc3)S2)cc1 (stereo not given),.,/,.,.
CCCn1c2c(c(O)c(C(=O)NC)c1=O)CCCC2,.,118.9,.,.
O=C(CSc1nnnn1C1CC1)N1CCN(c2ccccc2F)CC1,.,.,.,.
CCCOc1ccc(C(O)(CCN2CCCCC2)c2ccccc2OC)cc1 (stereo not given),.,87,.,.
CCOC(=O)c1cnc2ccc(OCC)cc2c1N1CCN(C)CC1,.,.,.,.
CCOC(=O)c1c(NC(=O)Cc2cccs2)sc(C(=O)NC2CCCCC2)c1C,.,78,.,.
O=C1N/C(=N\N=C\c2cccs2)SC1Cc1ccc(Cl)cc1Cl (stereo not given),/,/,.,/
CC1(C)CC(=O)c2cnc(NC(=O)CCc3ccccc3)nc2C1,.,93,.,.
COc1ccc(OC)c(C2C3=C(CC(C)(C)CC3=O)Nc3nnnn32)c1 (stereo not given),/,/,.,.
C[C@@H]1CCCCO[C@H](CN(C)Cc2ccc(C(F)(F)F)cc2)[C@H](C)CN([C@@H](C)CO)C(=O)c2cc(NC(=O)c3ccncc3)ccc2O1,.,76.4,/,/
C[C@H]1CN([C@@H](C)CO)C(=O)Cc2cc(NS(=O)(=O)c3ccc(F)cc3)ccc2O[C@@H]1CN(C)CC1CC1,.,.,/,/
C=CCn1cc(-c2ccccc2)cc(C#N)c1=O,.,141,.,.
CC(C)Sc1nc2ncnc(N)c2[nH]1,114,.,.,.
CCCN1C[C@H](C)[C@H](OC)CN(C)C(=O)c2ccc(NC(=O)Nc3c(C)noc3C)cc2OC[C@H]1C,.,.,/,/
CCOC(=O)c1ccccc1NC(=O)C1COc2ccccc2O1 (stereo not given),.,94,.,.
SMILES,Cneo AK release,Statin myotox sup,Efflux pump mplx,SUMO Mot1 rescue
C=CCN1C(=O)c2ccc(C(=O)OCC(=O)N(C)C3CCCCC3)cc2C1=O,/,/,.,.
O=c1[nH]ncc2c3ccccc3n(Cc3ccccc3)c12,.,107.6,.,.
COc1cc(NC(=O)Cn2cnc3c(nc4n3CCCCC4)c2=O)cc(OC)c1OC,.,.,.,.
Cn1c(=S)oc2ccccc21,.,89,.,.
Cc1ccc(C(O)CN2C3=NCCN3c3ccccc32)cc1 (stereo not given),.,121.4,.,/
CN(Cc1cn(-c2ccccc2)nc1-c1ccc2c(c1)OCO2)Cc1nccn1C,.,.,.,.
COc1cc(NC(=O)COC(=O)CCCC2=NS(=O)(=O)c3ccccc3N2)cc(OC)c1,.,.,.,333
C[C@H](CO)N1C[C@H](C)[C@H](CN(C)Cc2ccccc2)Oc2cc(C#Cc3ccccn3)ccc2S1(=O)=O,99,.,/,/
CC1CC(C)CN(S(=O)(=O)N2CCCC(C(=O)NC(C)c3ccccc3)C2)C1 (stereo not given),.,.,.,.
CCN(CC)C(=O)[C@H]1CC(CC(=O)NCc2ccc(OC)c(OC)c2)C(=O)N2CCc3c([nH]c4ccc(OC)cc34)[C@]12C (stereo not given in full),.,.,.,/
